From ChEMBL document CHEMBL2417446, “Atropisomeric 4-phenyl-4H-1,2,4-triazoles as selective glycine transporter 1 inhibitors” (J Med Chem, 2013)
In brackets after ≈: the same amount, converted by molar mass. Blank lines part the entries; values can stand above or below the molecule they belong to.

Tests used:
[1] = Aqueous solubility of the compound at pH 6.8 after 20 hrs by HPLC analysis; type: physicochemical; conditions: buffer; for solubility at 20 h: pH 6.8; for solubility: pH 6.8, 20 h, 20 h
[2] = target: T1, Sodium- and chloride-dependent glycine transporter 1 (Rattus norvegicus, UniProt P28572); test: Displacement of [3H]glycine from GlyT1 in rat C6 glioma cells incubated for 30 mins prior to substrate addition measured after 10 mins by scintillation counting analysis; type: cell-based
T1 sequence (P28572 whole entry): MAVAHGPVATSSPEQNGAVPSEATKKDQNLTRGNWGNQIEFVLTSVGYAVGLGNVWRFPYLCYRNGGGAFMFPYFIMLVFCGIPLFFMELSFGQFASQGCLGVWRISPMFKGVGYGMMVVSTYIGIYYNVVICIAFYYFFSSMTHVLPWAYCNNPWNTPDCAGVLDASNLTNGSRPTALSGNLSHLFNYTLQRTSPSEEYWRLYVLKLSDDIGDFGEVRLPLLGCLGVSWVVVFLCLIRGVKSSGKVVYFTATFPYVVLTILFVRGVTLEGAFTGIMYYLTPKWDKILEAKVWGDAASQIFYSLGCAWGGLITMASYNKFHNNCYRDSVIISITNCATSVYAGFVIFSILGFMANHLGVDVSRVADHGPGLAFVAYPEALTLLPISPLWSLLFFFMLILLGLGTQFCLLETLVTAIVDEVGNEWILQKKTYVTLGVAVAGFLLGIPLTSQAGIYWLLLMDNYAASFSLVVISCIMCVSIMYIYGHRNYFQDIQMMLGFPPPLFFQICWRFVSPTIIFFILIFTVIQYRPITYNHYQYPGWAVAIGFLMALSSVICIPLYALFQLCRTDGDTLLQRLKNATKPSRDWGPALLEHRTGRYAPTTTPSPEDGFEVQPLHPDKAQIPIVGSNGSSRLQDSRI

[3] = target: T2, Sodium- and chloride-dependent glycine transporter 2 (Rattus norvegicus, UniProt P58295); test: Displacement of [3H]glycine from GlyT2 in Wistar rat brainstem cells after 10 mins by scintillation counting analysis; type: cell-based
T2 sequence (P58295 whole entry): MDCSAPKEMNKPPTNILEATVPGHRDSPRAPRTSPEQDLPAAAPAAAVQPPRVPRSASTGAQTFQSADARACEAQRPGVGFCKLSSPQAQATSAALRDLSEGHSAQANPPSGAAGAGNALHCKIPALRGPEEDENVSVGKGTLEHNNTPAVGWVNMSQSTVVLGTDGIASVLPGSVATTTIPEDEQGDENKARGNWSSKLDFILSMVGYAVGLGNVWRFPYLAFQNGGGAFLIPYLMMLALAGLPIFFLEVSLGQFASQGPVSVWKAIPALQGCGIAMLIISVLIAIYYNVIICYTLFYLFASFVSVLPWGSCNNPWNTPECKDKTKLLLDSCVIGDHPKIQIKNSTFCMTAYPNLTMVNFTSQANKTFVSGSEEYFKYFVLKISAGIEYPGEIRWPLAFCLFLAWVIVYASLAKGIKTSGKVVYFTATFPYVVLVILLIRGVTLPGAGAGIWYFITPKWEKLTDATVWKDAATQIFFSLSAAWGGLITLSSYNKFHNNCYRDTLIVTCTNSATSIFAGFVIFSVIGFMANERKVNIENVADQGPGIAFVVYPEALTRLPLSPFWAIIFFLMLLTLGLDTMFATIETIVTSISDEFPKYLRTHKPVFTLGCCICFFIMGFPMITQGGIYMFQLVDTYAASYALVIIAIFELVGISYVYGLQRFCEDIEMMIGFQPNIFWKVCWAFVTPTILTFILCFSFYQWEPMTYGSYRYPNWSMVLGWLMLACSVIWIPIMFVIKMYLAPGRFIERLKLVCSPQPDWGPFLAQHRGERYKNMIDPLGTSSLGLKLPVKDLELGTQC

[4] = test system: MDR1; test: (§1) Apparent permeability from apical to basolateral side in pig LLC-PK1 cells expressing MDR1 after 2 hrs by LC-MS/MS analysis; type: ADME, cell-based, Sus scrofa; conditions: LLC-PK1
How it was run: (§2)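 Transport in LLC-PK1 cells and in LLC-GA5-COL150 cells (LLC-PK1 transfected with human MDR1). Papp = amount transported divided by initial donor concentration. Efflux ratio compares the Papp of the two directions (BA/AB).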

[5] = Ratio of brain to plasma in ddY mouse at 1 mg/kg, iv by LC-MS analysis; type: ADME, organism-based; design: dose 1 mg/kg, route intravenous; conditions: read-out: BPR
[6] = Intrinsic clearance in ddY mouse liver microsomes by LC-MS/MS analysis; type: ADME, Microsome; conditions: read-out: CLH
How it was run: (§3)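 Liver microsome CLint was run in duplicate.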

[7] = Lipophilicity, log D of the compound at pH 7.4; type: physicochemical; conditions: buffer
[8] = Intrinsic clearance in human liver microsomes after 30 mins by LC-MS/MS analysis; type: ADME, Microsome; conditions: read-out: CLH; how it was run: as §3
[9] = target: T3, Sodium- and chloride-dependent glycine transporter 1 (Rattus norvegicus) (UniProt P28572); conditions: C6 glioma, 10 uM
T3 sequence (whole entry): T1 sequence (P28572 whole entry)

[10] = Half life in cynomolgus monkey at 1 mg/kg, iv by LC/MS analysis; type: ADME, organism-based, Macaca fascicularis; design: dose 1 mg/kg, route intravenous; conditions: in vivo
How it was run: (§4)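 Single dose given iv at 1 mg/kg or po at 3 mg/kg; each value is the mean of n = 3 measurements.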

[11] = Half life in ddY mouse at 1 mg/kg, iv by LC/MS analysis; type: ADME, organism-based; design: dose 1 mg/kg, route intravenous; conditions: in vivo; how it was run: as §4
[12] = AUC in ddY mouse at 1 mg/kg, iv by LC/MS analysis; type: ADME, organism-based; design: dose 1 mg/kg, route intravenous; conditions: plasma; how it was run: as §4
[13] = Cmax in ddY mouse at 3 mg/kg, po by LC/MS analysis; type: ADME, organism-based; design: dose 3 mg/kg, route oral; conditions: in vivo; how it was run: as §4
[14] = test system: LLC-PK1; test: as §1; type: ADME, cell-based, Sus scrofa; conditions: llc-pk1, 2 h, 2 h; how it was run: as §2
[15] = Plasma clearance in ddY mouse at 1 mg/kg, iv by LC/MS analysis; type: ADME, organism-based; design: dose 1 mg/kg, route intravenous; how it was run: as §4
[16] = AUC in cynomolgus monkey at 1 mg/kg, iv by LC/MS analysis; type: ADME, organism-based, Macaca fascicularis; design: dose 1 mg/kg, route intravenous; conditions: plasma; how it was run: as §4
[17] = AUC in ddY mouse at 3 mg/kg, po by LC/MS analysis; type: ADME, organism-based; design: dose 3 mg/kg, route oral; conditions: plasma; how it was run: as §4
[18] = Plasma clearance in cynomolgus monkey at 1 mg/kg, iv by LC/MS analysis; type: ADME, organism-based, Macaca fascicularis; design: dose 1 mg/kg, route intravenous; how it was run: as §4
[19] = Volume of distribution at steady state in cynomolgus monkey at 1 mg/kg, iv by LC/MS analysis; type: ADME, organism-based, Macaca fascicularis; design: dose 1 mg/kg, route intravenous; conditions: in vivo, read-out: Vdss
How it was run: (§5)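 Single intravenous dose as a pharmacokinetic study, with each parameter reported as the mean of n = 3 measurements.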

[20] = Volume of distribution at steady state in ddY mouse at 1 mg/kg, iv by LC/MS analysis; type: ADME, organism-based; design: dose 1 mg/kg, route intravenous; conditions: in vivo, read-out: Vdss; how it was run: as §5
[21] = Oral bioavailability in cynomolgus monkey at 3 mg/kg by LC/MS analysis; type: ADME, organism-based, Macaca fascicularis; conditions: in vivo; how it was run: as §4
[22] = Oral bioavailability in ddY mouse at 3 mg/kg by LC/MS analysis; type: ADME, organism-based; conditions: in vivo; how it was run: as §4
[23] = AUC in cynomolgus monkey at 3 mg/kg, po by LC/MS analysis; type: ADME, organism-based, Macaca fascicularis; design: dose 3 mg/kg, route oral; conditions: plasma; how it was run: as §4
[24] = Cmax in cynomolgus monkey at 3 mg/kg, po by LC/MS analysis; type: ADME, organism-based, Macaca fascicularis; design: dose 3 mg/kg, route oral; conditions: in vivo; how it was run: as §4
[25] = Intrinsic clearance in cynomolgus monkey liver microsomes after 30 mins by LC-MS/MS analysis; type: ADME, Macaca fascicularis, Microsome; conditions: read-out: CLH; how it was run: as §3

Compound: CCc1nnc(-c2ccc(-c3ccccc3)nc2)n1-c1ccccc1F
solubility at 20 h [1]: 31 µM (≈ 10.7 µg/mL)

Compound: Cc1nnc(-c2ccc(-c3cccnc3)cc2)n1-c1ccccc1F
IC50 [2]: 7 µM

Compound: Cc1nnc(-c2ccc(-c3ccccn3)cc2)n1-c1ccccc1F
IC50 [3]: 1.6 µM
IC50 [2]: 0.86 µM

Compound: CCc1nnc(-c2ccc(-c3ccccc3)nc2)n1-c1cccc(C#N)c1C
Papp A→B at 2 h [4]: 29.6 ×10⁻⁶ cm/s
Kp [5]: 0.7
solubility [1]: 98 µM (≈ 35.8 µg/mL)

Compound: CCc1nnc(N2CCC(c3ccccc3)CC2)n1-c1ccccc1F
IC50 [2]: 3.7 µM

Compound: Cc1nnc(-c2ccc(-c3ccncc3)cc2)n1-c1ccccc1F
IC50 [2]: 5.9 µM

Compound: CCc1nnc(C2CCN(c3ccccc3)CC2)n1-c1ccccc1F
IC50 [2]: 6.6 µM

Compound: CCc1nnc(-c2ccc(-c3ccccc3)nc2)n1-c1cccc(C#N)c1C (atropisomer S)
solubility at 20 h [1]: 94 µM (≈ 34.4 µg/mL)

Compound: CCc1nnc(N2CCN(c3ccccc3)CC2)n1-c1ccccc1F
IC50 [2]: 2.6 µM

The next lines start with the values.

IC50 [2]: 5.1 µM
Compound: CCc1nnc(-c2ccc(-c3ccccc3)cc2)n1-c1cccc(C(=O)OC)c1C

IC50 [2]: 29 µM
Compound: CCc1nnc(-c2ccc(-c3ccccc3)cc2)n1-c1cccc(CN(C)C)c1C

IC50 [2]: 2.2 µM
Compound: CCc1nnc(-c2ccc(-c3ccccc3)cc2)n1-c1cccc(Cl)c1C

IC50 [2]: 2.4 µM
Compound: CCc1nnc(-c2ccc(-c3ccccc3)cc2)n1-c1cccc(COC)c1C

IC50 [2]: 2.8 µM
Compound: CCc1nnc(-c2ccc(-c3ccccc3)cc2)n1-c1cccc(CC#N)c1C

Papp A→B at 2 h [4]: 27.5 ×10⁻⁶ cm/s
CLint scaled [6]: > 1000 mL/min/kg
solubility at 20 h [1]: < 1 µM
logD [7]: 4.1
CLint scaled [8]: 126 mL/min/kg
Compound: CCc1nnc(-c2ccc(-c3ccccc3)cc2)n1-c1cccc(C#N)c1C

IC50 [2]: 3.9 µM
Compound: CCc1nnc(-c2ccc(-c3ccccc3)cc2)n1-c1cccc(C(N)=O)c1C

IC50 [2]: 2.2 µM
Compound: CCc1nnc(-c2ccc(-c3ccccc3)cc2)n1-c1cccc(Br)c1C

solubility at 20 h [1]: < 1 µM
Compound: CCc1nnc(-c2ccc(-c3ccccc3)cc2)n1-c1ccccc1F

inhibition [9]: 38%
IC50 [2]: > 10 µM
Compound: CCc1nnc(-c2ccc(-c3ccccc3)cc2)n1-c1cccc(C(F)(F)F)c1C

Papp A→B at 2 h [4]: 25.6 ×10⁻⁶ cm/s
CLint scaled [6]: > 1000 mL/min/kg
solubility at 20 h [1]: 5 µM (≈ 1.88 µg/mL)
logD [7]: 4.1
CLint scaled [8]: 374 mL/min/kg
Compound: CCc1nnc(-c2ccc(-c3ccccc3)cc2)n1-c1cccc2cnccc12

half-life [10]: 2.4 h
half-life [11]: 0.22 h
AUC [12]: 248 ng·h/mL
Cmax [13]: 319 ng/mL
Papp [14]: 35.4 ×10⁻⁶ cm/s
clearance [15]: 67 mL/min/kg
AUC [16]: 875 ng·h/mL
AUC [17]: 235 ng·h/mL
clearance [18]: 21 mL/min/kg
Vd [19]: 3.4 L/kg
Vd [20]: 1 L/kg
CLint scaled [6]: 787 mL/min/kg
bioavailability [21]: 23%
solubility [1]: 95 µM (≈ 34.7 µg/mL)
bioavailability [22]: 32%
AUC [23]: 522 ng·h/mL
Cmax [24]: 141 ng/mL
CLint scaled [25]: 162 mL/min/kg
logD [7]: 3
CLint scaled [8]: 55 mL/min/kg
Compound: CCc1nnc(-c2ccc(-c3ccccc3)nc2)n1-c1cccc(C#N)c1C (atropisomer R)

IC50 [2]: 3.1 µM
Compound: CCc1nnc(-c2ccc(-c3ccccc3)cc2)n1-c1cccc(N(C)C)c1C
